This note sets out measurements from ChEMBL document CHEMBL3124896, “Optimization of the lactam side chain of 7-azaindenoisoquinoline topoisomerase I inhibitors and mechanism of action studies in cancer cells” (2014).

By GI50 is commonly meant the concentration giving 50% growth inhibition. Low values mean more potent growth inhibition, high ones less potent growth inhibition.

Experiment [1] deals with DU-145. Briefly: Cytotoxicity against human DU145 cells by SRB assay. It is filed as functional.
Experiment [2] deals with SN12C. In words: Cytotoxicity against human SN12C cells by SRB assay. It is filed as functional. (In general: In SRB staining, fixed cells bind dye roughly in proportion to their protein.)
Experiment [3] deals with HCT-116. Briefly: Cytotoxicity against human HCT116 cells by SRB assay. Format: functional.
For experiment [4], the target named is T1, DNA topoisomerase 1 (Homo sapiens) (UniProt P11387).
T1 sequence (whole entry): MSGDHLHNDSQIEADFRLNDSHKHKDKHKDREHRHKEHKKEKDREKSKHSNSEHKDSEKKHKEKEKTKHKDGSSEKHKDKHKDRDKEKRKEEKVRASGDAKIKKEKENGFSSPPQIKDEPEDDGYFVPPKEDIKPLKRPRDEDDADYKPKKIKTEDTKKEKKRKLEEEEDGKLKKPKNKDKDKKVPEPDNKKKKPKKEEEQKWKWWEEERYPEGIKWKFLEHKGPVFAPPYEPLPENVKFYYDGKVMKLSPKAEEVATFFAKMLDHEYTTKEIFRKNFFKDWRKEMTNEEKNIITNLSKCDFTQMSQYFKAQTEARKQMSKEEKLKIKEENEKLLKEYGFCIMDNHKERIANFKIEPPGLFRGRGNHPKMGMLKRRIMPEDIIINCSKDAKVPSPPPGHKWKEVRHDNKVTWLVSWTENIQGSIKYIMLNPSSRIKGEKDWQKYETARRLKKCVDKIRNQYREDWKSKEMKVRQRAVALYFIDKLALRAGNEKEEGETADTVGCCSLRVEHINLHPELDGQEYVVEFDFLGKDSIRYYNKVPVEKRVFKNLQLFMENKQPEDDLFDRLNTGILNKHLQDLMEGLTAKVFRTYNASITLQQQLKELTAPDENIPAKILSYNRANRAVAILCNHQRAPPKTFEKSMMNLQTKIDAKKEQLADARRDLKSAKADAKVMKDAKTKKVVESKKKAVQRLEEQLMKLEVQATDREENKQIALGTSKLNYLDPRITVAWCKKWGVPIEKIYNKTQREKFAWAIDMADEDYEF
In words: Inhibition of human recombinant topoisomerase 1 using radiolabeled DNA as substrate at 100 uM after 20 mins by SDS-PAGE. The procedure, abridged: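 A 117 bp oligonucleotide was 3′-end-labelled with [α-32P]dGTP by Klenow fill-in. Reactions were stopped with 0.5% SDS and run on 20% denaturing polyacrylamide gels. Cleavage bands were scored visually on a semiquantitative scale.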

The test system of experiment [5] is HOP-62. In words: Cytotoxicity against human HOP62 cells by SRB assay. It is filed as functional.
The subject of experiment [6] is UACC-62. Briefly: Cytotoxicity against human UACC62 cells by SRB assay. It is filed as functional.
Experiment [7] has as its system DU-145. In words: Cytotoxicity against human DU145 cells after 72 hrs by MTT assay. Conditions: DU-145, 72 h. It is filed as functional. In short, it runs like this:
(§1)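 Cells were seeded 24 h before dosing and exposed continuously for 72 h. Growth was read by colorimetric MTS assay and expressed relative to vehicle-treated controls set at 100. GI50 is the level giving 50% growth inhibition, from at least two independent determinations. HCT116 and siTop1 cells were kept in RPMI 1640/10% FBS with 100 μg/mL hygromycin; RC0.1 in RPMI 1640/10% FBS.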

The target of experiment [8] is T1, DNA topoisomerase 1 (Homo sapiens). Briefly: Inhibition of human recombinant topoisomerase 1 in human HCT116 cells assessed as stabilization of topoisomerase 1-DNA cleavage complex at 1 uM after 1 hr by DNA immunoblotting analysis. Format: cell-based. Conditions: HCT-116. In short, it runs like this: (§2)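 10^6 HCT116 cells were treated with 1 μM for 1 h, and for reversal were held in drug-free medium for the set times. Cells were lysed with DNAzol and genomic DNA was isolated and sonicated. Serial dilutions were slot-blotted onto membranes and Top1–DNA complexes detected with the C21 anti-Top1 monoclonal antibody by immunoblotting (ICE method).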

The target is the same in experiment [9]. In words: Inhibition of human recombinant topoisomerase 1 in human HCT116 cells assessed as DNA-protein cross linking at 1 uM incubated for 1 hr followed by compound washout measured after 1 hr. It is filed as cell-based. Conditions: HCT-116. The procedure, abridged: (§3)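 In HCT116 cells, Top1 cleavage complexes were quantified as DNA–protein cross-links by alkaline elution, plotting the fraction of DNA retained on the filter against time. Persistence was read 1 h after drug removal. The negative control was untreated cells given 30 Gy irradiation to create strand breaks.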

The nature of experiment [10]: Cytotoxicity against human H460 cells after 72 hrs by MTT assay. It is filed as functional. Conditions: NCI-H460, 72 h. The procedure, abridged:
as §1
On the technique in general: Tetrazolium assays rely on reduction of a dye to a coloured formazan, in cell work by metabolically active cells.

The target in experiment [11] is T1, DNA topoisomerase 1 (Homo sapiens). Briefly: Inhibition of human recombinant topoisomerase 1 in human HCT116 cells assessed as reversal of topoisomerase 1-DNA cleavage complex stabilization at 1 uM incubated for 1 hr followed by compound washout measured up to 6 hrs by DNA immunoblotting analysis. Format: cell-based. Conditions: HCT-116. The procedure, abridged: as §2
Background: Immunoblotting shows a protein as a band on a membrane.

Experiment [12] concerns OVCAR-3. Briefly: Cytotoxicity against human OVCAR3 cells by SRB assay. It is filed as functional.
Experiment [13] has as its system MCF7. In words: Cytotoxicity against human MCF7 cells by SRB assay. It is filed as functional.
Experiment [14] has as its system HCT-116. Briefly: Resistance ratio of GI50 for human HCT116 cells transfected with Top1-siRNA to GI50 for human HCT116 cells. It is filed as functional. The procedure, abridged:
(§4)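 Relative resistance = GI50 in the resistant subline divided by GI50 in the parental line. Both GI50s came from 72 h continuous-exposure MTS growth assays, each based on at least two independent determinations.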

The target of experiment [15] is T1, DNA topoisomerase 1 (Homo sapiens). Briefly: Inhibition of human recombinant topoisomerase 1 in human HCT116 cells assessed as reversal of topoisomerase 1-DNA cleavage complex stabilization at 1 uM incubated for 1 hr followed by compound washout measured after 24 hrs by DNA immunoblotting analysis. Format: cell-based. Conditions: HCT-116. The procedure, abridged:
as §2

Experiment [16] in a line: Cytotoxicity against human KB 3.1 cells after 72 hrs by MTT assay. Format: functional. Conditions: KB 3-1, 72 h. The procedure, abridged:
as §1

The nature of experiment [17]: Resistance ratio of GI50 for vinblastine-resistant human KBV1 cells to GI50 for human KB 3.1 cells. Format: functional.
Experiment [18] has as its target T1, DNA topoisomerase 1 (Homo sapiens). In words: Inhibition of human recombinant topoisomerase 1 using radiolabeled DNA as substrate at 0.1 to 100 uM after 20 mins by SDS-PAGE. In short, it runs like this: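 Baculovirus-purified human recombinant Top1 with ~2 nM of a 117 bp oligonucleotide, 3′-end-labeled with [α-32P]dGTP by Klenow fill-in. Drugs at 0.1, 1, 10, 100 μM; 25 °C, 20 min. Stopped with 0.5% SDS, run on 20% denaturing PAGE, phosphorimaged. Cleavage bands scored visually against camptothecin standard.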

The test system of experiment [19] is HCT-116. Briefly: Cell cycle arrest in human HCT116 cells assessed as accumulation at G2 phase at 1 uM incubated for 1 hr followed by compound washout measured after 6 to 48 hrs by propidium iodide staining-based FACS analysis. Format: functional. In short, it runs like this: (§5)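 HCT116 cells exposed to 1 μM drug for 1 h, then kept in drug-free medium for the stated times. Fixed cells were stained with propidium iodide and analysed by flow cytometry for DNA content histograms. Phase distributions were computed from the histograms.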

A short description of experiment [20]: Cytotoxicity against human mitoxantrone-resistant H460 cells after 72 hrs by MTT assay. Format: functional. Conditions: NCI-H460, 72 h. In short, it runs like this: as §1
For experiment [21], the system named is HCT-116. In words: Cell cycle arrest in human HCT116 cells assessed as accumulation at S phase at 1 uM incubated for 1 hr followed by compound washout measured after 3 hrs by propidium iodide staining-based FACS analysis. It is filed as functional. The procedure, abridged: as §5
Experiment [22] relates to HCT-116. In words: Cytotoxicity against human HCT116 cells transfected with Top1-siRNA after 72 hrs by MTT assay. It is filed as functional. Conditions: HCT-116, 72 h. The procedure, abridged:
as §1

Experiment [23] deals with DU-145. Briefly: Resistance ratio of GI50 for human RC0.1 cells to GI50 for human DU145 cells. It is filed as functional. In short, it runs like this: as §4
For experiment [24], the system named is SF-539. Briefly: Cytotoxicity against human SF539 cells by SRB assay. It is filed as functional.
The target in experiment [25] is T1, DNA topoisomerase 1 (Homo sapiens). Briefly: Inhibition of human recombinant topoisomerase 1 in human HCT116 cells assessed as DNA-protein cross linking at 1 uM after 1 hr. It is filed as cell-based. Conditions: HCT-116. In short, it runs like this: as §3
Experiment [26] deals with HCT-116. In words: Cytotoxicity against human HCT116 cells after 72 hrs by MTT assay. Format: functional. Conditions: HCT-116, 72 h. The procedure, abridged:
as §1

A short description of experiment [27]: Resistance ratio of GI50 for human mitoxantrone-resistant H460 cells to GI50 for human H460 cells. It is filed as functional. The procedure, abridged:
as §4

In experiment [28] the test system is HCT-116. In words: Induction of DNA damage in human HCT116 cells assessed as induction of histone gamma-H2AX level at 1 uM after 1 hr by flow cytometry.
The test system of experiment [29] is HCT-116. In words: Cell cycle arrest in human HCT116 cells at 1 uM after 1 hr by propidium iodide staining-based FACS analysis. It is filed as functional. The procedure, abridged: as §5
The subject of experiment [30] is HCT-116. Briefly: Cell cycle arrest in human HCT116 cells at 1 uM incubated for 1 hr followed by compound washout measured up to 1 hr by propidium iodide staining-based FACS analysis. Format: functional. In short, it runs like this: as §5
Experiment [31] can be described thus: Cytotoxicity against human RC0.1 cells after 72 hrs by MTT assay. Format: functional. The procedure, abridged: as §1
The nature of experiment [32]: Cytotoxicity against vinblastine-resistant human KBV1 cells after 72 hrs by MTT assay. Format: functional. Conditions: KB-V1, 72 h. The procedure, abridged: as §1

The source made the active and inactive calls. The calls are words filed in the database; no cut-off is given here.

Turning to `COc1cc2c3c(n(C)c(=O)c2cc1OC)-c1cc2c(cc1C3=O)OCO2`, the GI50 came out at 37 µM in experiment [1]; 68 µM in experiment [2]; 35 µM in experiment [3]; 1.3 µM in experiment [5]; 4.2 µM in experiment [6]. Moreover, in experiment [4], the inhibition entry is “Active”.
On to `COc1cnc2c(c1)C(=O)c1c-2n(CCCn2ccnc2)c(=O)c2cc([N+](=O)[O-])ccc12.Cl`, for which the GI50 in experiment [7] is 0.0457 µM; in [10] it was 0.0219 µM; in experiment [12], 0.025 µM; in [13] it was under 0.01 µM; in [16] it was 0.417 µM; in [20] it was 0.417 µM. For the same compound, the GI50 was under 0.01 µM in experiment [1]; 0.0708 µM in [22]; under 0.01 µM in [2]; under 0.01 µM in experiment [24]; 0.0219 µM in experiment [26]; under 0.01 µM in experiment [3]. Further, the GI50 in experiment [5] is under 0.01 µM; in [6], under 0.01 µM; in [31], over 1 µM; in experiment [32], 0.427 µM. The inhibition entry in [8], in [9], in experiment [11], in experiment [15], in experiment [18] and in [25] was “Active” throughout. Moreover, the RatioGI50 is listed as 3.24 in experiment [14], 1.02 in experiment [17], over 21.88 in [23] and 19.05 in [27]. Further, the result in experiment [19], in experiment [21], in experiment [29] and in experiment [30] was Active. For the same compound, in experiment [28], the Activity came to 37.3%.
